Laboratory results reported in ChEMBL document CHEMBL5352450, “Synthesis and structure-activity relationship studies of original cyclic diadenosine derivatives as nanomolar inhibitors of NAD kinase from pathogenic bacteria” (Eur J Med Chem, 2023).
The source made the active and inactive calls. The rule behind the calls is not given here.

Legend:
Listeria monocytogenes [1] = assay: Antibacterial activity against Listeria monocytogenes assessed as reduction in bacterial growth at 0.01 ug/ml incubated for 6 hrs by microplate reader assay; assay type: functional, organism-based; conditions: dose 0.01 µg/ml
Method in brief: (§1)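 Overnight 37°C BHI cultures (S. aureus Xen36; L. monocytogenes EGDe) diluted 1:100 into BHI with compound at 0.01 µg/mL in 25% PBS/10% DMSO (S. aureus) or 25% PBS/1% DMSO (Listeria). Controls: vehicle and 10 µg/mL levofloxacin. Shaken at 200 rpm, 37°C, 6 h; growth read on plate reader as percent growth; n=6 biological replicates, one-way ANOVA.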

Listeria monocytogenes [2] = assay: Antibacterial activity against Listeria monocytogenes assessed as bacterial growth inhibition in presence of polymyxin B by microplate reader assay; assay type: functional, organism-based
Method in brief: (§2)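 Same diluted-culture BHI set-up (S. aureus Xen36 in 25% PBS/10% DMSO; L. monocytogenes EGDe in 25% PBS/1% DMSO) with each compound plus polymyxin B at 20, 40, 60 or 80 µg/mL. Incubated shaking at 200 rpm, 37°C; growth monitored by microplate reader.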

Staphylococcus aureus [3] = assay: Antibacterial activity against Staphylococcus aureus assessed as reduction in bacterial growth at 0.01 ug/ml incubated for 6 hrs by microplate reader assay; assay type: functional, organism-based; conditions: dose 0.01 µg/ml; method in brief: as §1
Staphylococcus aureus [4] = assay: Antibacterial activity against Staphylococcus aureus assessed as bacterial growth inhibition in presence of polymyxin B by microplate reader assay; assay type: functional, organism-based; method in brief: as §2
NAD kinase 1 = target: T1, NAD kinase 1 (Listeria monocytogenes serotype 4b (strain F2365), UniProt Q721J8); assay: Inhibition of Listeria monocytogenes NADK1 expressed in Escherichia coli assessed as inhibition constant measured every 32 secs for 32 mins by absorbance based analysis
T1 sequence (Q721J8 whole entry): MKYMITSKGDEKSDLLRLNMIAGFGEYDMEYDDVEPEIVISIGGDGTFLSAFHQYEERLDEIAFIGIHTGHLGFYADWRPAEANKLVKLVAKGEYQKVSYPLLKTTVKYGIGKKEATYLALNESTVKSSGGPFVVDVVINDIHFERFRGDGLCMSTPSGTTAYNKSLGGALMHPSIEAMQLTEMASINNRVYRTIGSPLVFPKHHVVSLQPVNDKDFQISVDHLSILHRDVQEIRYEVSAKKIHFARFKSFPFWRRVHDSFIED

| SMILES | Activity (Listeria monocytogenes [1]) | Activity (Listeria monocytogenes [2]) | Activity (Staphylococcus aureus [3]) | Activity (Staphylococcus aureus [4]) | Ki (NAD kinase 1) [µM] |
| --- | --- | --- | --- | --- | --- |
| Nc1ncnc2c1ncn2[C@@H]1O[C@H](CN2CC#Cc3nc4c(N)ncnc4n3[C@@H]3O[C@H](CNC(=O)NCCCNC(=O)C2)[C@@H](O)[C@H]3O)[C@@H](O)[C@H]1O | inactive | inactive | inactive | Active | 0.177 |
| Nc1ncnc2c1ncn2[C@@H]1O[C@H](CN2CC#Cc3nc4c(N)ncnc4n3[C@@H]3O[C@H](CNC(=O)NCCNC(=O)C2)[C@@H](O)[C@H]3O)[C@@H](O)[C@H]1O | inactive | inactive | inactive | Active | 7.6 |
| NCCC(=O)NC[C@H]1O[C@@H](n2c(C#CCN(CC(=O)O)C[C@H]3O[C@@H](n4cnc5c(N)ncnc54)[C@H](O)[C@@H]3O)nc3c(N)ncnc32)[C@H](O)[C@@H]1O | – | – | – | – | 19 |
| Nc1ncnc2c1ncn2[C@@H]1O[C@H](CN2CC#Cc3nc4c(N)ncnc4n3[C@@H]3O[C@H](CNC(=O)CNC(=O)C2)[C@@H](O)[C@H]3O)[C@@H](O)[C@H]1O | inactive | inactive | inactive | Active | 15 |
| NCCN(CC#Cc1nc2c(N)ncnc2n1[C@@H]1O[C@H](CNC(=O)CC(=O)O)[C@@H](O)[C@H]1O)C[C@H]1O[C@@H](n2cnc3c(N)ncnc32)[C@H](O)[C@@H]1O | – | – | – | – | 53 |
| Nc1ncnc2c1ncn2[C@@H]1O[C@H](CN2CC#Cc3nc4c(N)ncnc4n3[C@@H]3O[C@H](CNC(=O)CCNC(=O)C2)[C@@H](O)[C@H]3O)[C@@H](O)[C@H]1O | inactive | inactive | inactive | Active | 0.504 |
| Nc1ncnc2c1ncn2[C@@H]1O[C@H](CN2CC#Cc3nc4c(N)ncnc4n3[C@@H]3O[C@H](CNS(=O)(=O)CCNC(=O)C2)[C@@H](O)[C@H]3O)[C@@H](O)[C@H]1O | inactive | inactive | inactive | Active | 0.054 |
| NCCNC(=O)NC[C@H]1O[C@@H](n2c(C#CCN(CC(=O)O)C[C@H]3O[C@@H](n4cnc5c(N)ncnc54)[C@H](O)[C@@H]3O)nc3c(N)ncnc32)[C@H](O)[C@@H]1O | – | – | – | – | 18 |
| Nc1ncnc2c1ncn2[C@@H]1O[C@H](CN2CC#Cc3nc4c(N)ncnc4n3[C@@H]3O[C@H](CNC(=O)CC(=O)NCC2)[C@@H](O)[C@H]3O)[C@@H](O)[C@H]1O | inactive | inactive | inactive | Active | 6.8 |
| NCCS(=O)(=O)NC[C@H]1O[C@@H](n2c(C#CCN(CC(=O)O)C[C@H]3O[C@@H](n4cnc5c(N)ncnc54)[C@H](O)[C@@H]3O)nc3c(N)ncnc32)[C@H](O)[C@@H]1O | – | – | – | – | 91 |
| NCCS(=O)(=O)NC[C@H]1O[C@@H](n2c(C#CCOC[C@H]3O[C@@H](n4cnc5c(N)ncnc54)[C@H](O)[C@@H]3O)nc3c(N)ncnc32)[C@H](O)[C@@H]1O | – | – | – | – | 5.5 |
| NCC(=O)NC[C@H]1O[C@@H](n2c(C#CCN(CC(=O)O)C[C@H]3O[C@@H](n4cnc5c(N)ncnc54)[C@H](O)[C@@H]3O)nc3c(N)ncnc32)[C@H](O)[C@@H]1O | – | – | – | – | 104 |
| NCCCNC(=O)NC[C@H]1O[C@@H](n2c(C#CCN(CC(=O)O)C[C@H]3O[C@@H](n4cnc5c(N)ncnc54)[C@H](O)[C@@H]3O)nc3c(N)ncnc32)[C@H](O)[C@@H]1O | – | – | – | – | 16 |
| C[C@H]1COc2c(N3CCN(C)CC3)c(F)cc3c(=O)c(C(=O)O)cn1c23 | inactive | – | – | – | – |
| Nc1ncnc2c1ncn2[C@@H]1O[C@H](COCC#Cc2nc3c(N)ncnc3n2[C@@H]2O[C@H](CO)[C@@H](O)[C@H]2O)[C@@H](O)[C@H]1O | inactive | – | – | – | – |
